Where two headings read alike, the source gives them in different places. One block for each molecule: values may come before it.
Tests used:
[1] = 2NN study, cited from earlier work
[2] = Population pharmacokinetic model fitted to each study site separately; assay type: in vivo, human; settings: split model, 1600/100 mg once daily; for Population predictions CL/F / Population predictions V/F: typical 70 kg male
In short: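 UK sampling: pre-dose to 12 h (24 h if once daily). Thailand: pre-dose to 24 h, 10–15 g fat meal. Plasma from heparinized blood was frozen at −70°C and assayed by HPLC-MS/MS or HPLC-UV. Nonlinear mixed-effects modelling used FO estimation; individual estimates were Bayesian post hoc.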

[3] = for Individual predictions V/F / Population predictions V/F: 1600/100 mg once daily; for Population predictions V/F: typical 70 kg male
[4] = healthy volunteers, Phase I studies; cited from earlier work

Compound: Cc1ccnc2c1NC(=O)c1cccnc1N2C1CC1 [nevirapine]
- higher clearance compared with Thai and South African individuals ([1]; South American HIV patients): ~ 11%
- higher clearance compared with Thai and South African individuals ([1]; Western HIV patients): ~28%

- Individual predictions CL/F ([2]; Thailand): 22.8 L/h
- Individual predictions V/F ([2]; Thailand): 184.1 L
- Population predictions CL/F ([2]; Thailand): 26.7 L/h
- Population predictions V/F ([2]; Thailand): 245.9 L
- Individual predictions CL/F ([2]; UK): 79.4 L/h
- Individual predictions V/F ([2]; UK): 278.8 L
- Population predictions CL/F ([2]; UK): 89.0 L/h
- Population predictions V/F ([2]; UK): 313.5 L
- Individual predictions CL/F ([2]; Uganda): 59.0 L/h
- Individual predictions V/F ([2]; Uganda): 400.2 L
- Population predictions CL/F ([2]; Uganda): 49.8 L/h
- Population predictions V/F ([2]; Uganda): 421.0 L
- observed trough concentrations below target (MEC 0.1 mg/L), number ([3]; both, human, in vivo): 65
- decrease in F ([3]; fasted state compared with standardized meal): ~ 40%
- D1 (duration of zero-order input) ([3]; full model): 3.08 h
- IIV CL/F ([3]; full model): 41.4%
- IIV D1 ([3]; full model): 17.8%
- IIV V/F ([3]; full model): 41.6%
- IIV lag-time ([3]; full model): 46.8%
- IOV CL/F ([3]; full model): 57.3%
- IOV V/F ([3]; full model): 37.3%
- Lag-time ([3]; full model): 0.57 h
- Residual error additive ([3]; full model): 0.26 mg/L
- Residual error proportional ([3]; full model): 34.3%
- V/F ([3]; full model, 1000/100 mg bid evening dose): 545 L
- V/F ([3]; full model, 1000/100 mg bid morning dose): 324 L
- V/F ([3]; full model, 1600/100 mg qd): 324 L
- V/F ([3]; full model, 1600/100 mg qd Thailand): 379 L
- V/F ([3]; full model, 1600/100 mg qd Uganda): 332 L
- V/F ([3]; full model, 2000/100 mg qd): 324 L
- Individual predictions V/F ([3]; full model, Thailand): 195.4 L
- Population predictions V/F ([3]; full model, Thailand): 371.1 L
- Individual predictions V/F ([3]; full model, UK): 272.9 L
- Population predictions V/F ([3]; full model, UK): 317.2 L
- Individual predictions V/F ([3]; full model, Uganda): 521.2 L
- Population predictions V/F ([3]; full model, Uganda): 325.1 L
- increase in F ([3]; high-fat meal (66 g fat) compared with standardized meal): ~ 80%
Compound: CC(C)(C)NC(=O)[C@@H]1C[C@@H]2CCCC[C@@H]2CN1C[C@@H](O)[C@H](Cc1ccccc1)NC(=O)[C@H](CC(N)=O)NC(=O)c1ccc2ccccc2n1 [saquinavir]
- bioavailability F [4]: 0.039

From paper PMC3597129 (The Journal of antimicrobial chemotherapy, 2008)
